Measured values: ChEMBL document CHEMBL2046313, “Discovery and evaluation of a non-Zn chelating, selective matrix metalloproteinase 13 (MMP-13) inhibitor for potential intra-articular treatment of osteoarthritis” (J Med Chem, 2012)

Legend:
Rattus norvegicus [1] = species: Rattus norvegicus; assay: Chondroprotective activity in Sprague-Dawley rat cartilage assessed as inhibition of MMP13-mediated C1,C2 release at 0.5 mg/joint, ia measured on day 14 by ELISA; type: functional
How it was run: (§1)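 Male Sprague-Dawley rats (175−200 g, three per group) received one IA injection of 50 μL PBS holding 10 mg/mL suspension (sonicated, vortexed) into right knee. They were killed at 1, 7, 14 or 21 days, and tibial cartilage was collected. Cartilage was then challenged with 10 μg/mL APMA-activated human MMP-13 for 24 h at 37 °C in Tris pH 7.5. The reaction was stopped with 10 mM EDTA, and released C1,2C was measured by ELISA. Vehicle cartilage incubated with or without MMP-13 defined 100% and 0%.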

Collagenase 3 = Collagenase 3 (Homo sapiens, UniProt P45452); assay: Inhibition of human recombinant MMP13 using MCA-Pro-Cha-Gly-Nva-His-Ala-Dpa-NH2 as substrate preincubated for 10 mins measured by fluorescence analysis
How it was run: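 Catalytic domain of recombinant human MMP-13 was assayed with fluorogenic substrate in 50 mM Tris-HCl pH 7.5, 150 mM NaCl, 5 mM CaCl₂, 0.05% Brij-35. Enzyme was 1–10 nM and substrate 4–10 μM. It was preincubated 10 min with varying inhibitor concentrations, and IC50 came from at least duplicate runs.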

Rattus norvegicus [2] = species: Rattus norvegicus; assay: Chondroprotective activity in Sprague-Dawley rat cartilage assessed as inhibition of MMP13-mediated C1,C2 release at 0.5 mg/joint, ia measured on day 7 by ELISA; type: functional; how it was run: as §1
Stromelysin-1 = Stromelysin-1 (Homo sapiens, UniProt P08254); assay: Inhibition of human recombinant MMP3 using MCAArg-Pro-Lys-Pro-Val-Glu-Nva-Trp-Arg-Lys(DNP)-NH2 as substrate preincubated for 10 mins measured by fluorescence analysis
Sequence of Stromelysin-1 (P08254 whole entry, the tested form may be a part): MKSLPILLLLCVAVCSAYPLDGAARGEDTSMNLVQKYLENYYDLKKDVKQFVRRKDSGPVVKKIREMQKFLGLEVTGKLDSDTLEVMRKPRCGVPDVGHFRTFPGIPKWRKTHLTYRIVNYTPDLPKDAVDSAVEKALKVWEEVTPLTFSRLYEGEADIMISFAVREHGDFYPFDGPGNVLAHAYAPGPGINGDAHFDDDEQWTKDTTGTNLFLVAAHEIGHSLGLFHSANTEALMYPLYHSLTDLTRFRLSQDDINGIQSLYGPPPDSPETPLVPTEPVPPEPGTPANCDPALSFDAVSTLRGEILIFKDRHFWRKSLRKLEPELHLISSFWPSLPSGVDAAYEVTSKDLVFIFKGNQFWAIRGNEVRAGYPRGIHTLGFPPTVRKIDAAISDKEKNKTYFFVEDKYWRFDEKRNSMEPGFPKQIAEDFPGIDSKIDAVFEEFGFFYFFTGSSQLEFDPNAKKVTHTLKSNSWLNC
How it was run: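 Catalytic domain of recombinant human MMP-3 was assayed with NFF-3 fluorogenic substrate in 50 mM MES pH 6.0, 10 mM CaCl₂, 0.05% Brij-35. Enzyme was 1–10 nM and substrate 4–10 μM. Enzyme was preincubated 10 min with varying inhibitor concentrations, and IC50 came from at least duplicate runs.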

Cartilage tissue = assay: Inhibition of collagen degradation in bovine articular cartilage assessed as inhibition of interlukein-1alpha/oncostatin M-induced C1,C2 release measured after 11 days by ELISA; type: functional, tissue-based; conditions: Bos taurus, 264 h
How it was run: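 Freshly isolated bovine articular cartilage pieces (~3 mm²) were stimulated with 5 ng/mL IL-1α plus 50 ng/mL OSM, with or without compound, for 11 days. Medium was refreshed twice weekly. Collagen degradation products in the conditioned medium were quantified by C1,2C ELISA.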

[3] = molecular target: Matrix metalloproteinase-14 (Homo sapiens, UniProt P50281); assay: Inhibition of human recombinant MMP14 using MCA-Pro-Leu-Gly-Leu-Dpa-Ala-Arg-NH2.AcOH as substrate preincubated for 10 mins measured by fluorescence analysis
How it was run: (§2)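 Catalytic domains of recombinant human MMPs were assayed with fluorogenic OmniMMP substrate in 50 mM Tris-HCl pH 7.5, 150 mM NaCl, 5 mM CaCl₂, 0.05% Brij-35. Enzyme was 1–10 nM and substrate 4–10 μM, optimized per assay. Enzyme was preincubated 10 min with varying inhibitor concentrations, and IC50 was calculated from runs done at least in duplicate.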

[4] = molecular target: 72 kDa type IV collagenase (Homo sapiens, UniProt P08253); assay: Inhibition of human recombinant MMP2 using MCA-Pro-Leu-Gly-Leu-Dpa-Ala-Arg-NH2.AcOH as substrate preincubated for 10 mins measured by fluorescence analysis; how it was run: as §2
Sequence of 72 kDa type IV collagenase (P08253 whole entry): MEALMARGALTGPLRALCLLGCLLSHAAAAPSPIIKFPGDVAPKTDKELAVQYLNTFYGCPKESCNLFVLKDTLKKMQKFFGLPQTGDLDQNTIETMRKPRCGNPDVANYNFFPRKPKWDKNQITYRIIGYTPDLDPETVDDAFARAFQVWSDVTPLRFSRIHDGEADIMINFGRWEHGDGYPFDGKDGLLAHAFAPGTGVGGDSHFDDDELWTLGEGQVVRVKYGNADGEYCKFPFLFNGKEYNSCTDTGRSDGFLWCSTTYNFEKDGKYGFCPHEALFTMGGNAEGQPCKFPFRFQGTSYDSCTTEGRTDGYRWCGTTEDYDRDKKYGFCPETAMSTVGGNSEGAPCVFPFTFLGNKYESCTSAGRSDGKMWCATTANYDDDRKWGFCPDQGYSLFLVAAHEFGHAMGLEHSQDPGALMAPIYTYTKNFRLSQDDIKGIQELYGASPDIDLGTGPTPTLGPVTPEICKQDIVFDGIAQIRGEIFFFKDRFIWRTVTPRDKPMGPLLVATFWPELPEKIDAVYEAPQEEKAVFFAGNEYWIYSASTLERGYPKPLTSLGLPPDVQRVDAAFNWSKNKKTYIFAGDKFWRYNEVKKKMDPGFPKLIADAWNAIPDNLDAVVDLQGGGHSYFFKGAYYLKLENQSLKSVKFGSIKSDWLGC

[5] = molecular target: Matrix metalloproteinase-9 (Homo sapiens, UniProt P14780); assay: Inhibition of human recombinant MMP9 using MCA-Pro-Leu-Gly-Leu-Dpa-Ala-Arg-NH2.AcOH as substrate preincubated for 10 mins measured by fluorescence analysis; how it was run: as §2
Sequence of Matrix metalloproteinase-9 (P14780 whole entry): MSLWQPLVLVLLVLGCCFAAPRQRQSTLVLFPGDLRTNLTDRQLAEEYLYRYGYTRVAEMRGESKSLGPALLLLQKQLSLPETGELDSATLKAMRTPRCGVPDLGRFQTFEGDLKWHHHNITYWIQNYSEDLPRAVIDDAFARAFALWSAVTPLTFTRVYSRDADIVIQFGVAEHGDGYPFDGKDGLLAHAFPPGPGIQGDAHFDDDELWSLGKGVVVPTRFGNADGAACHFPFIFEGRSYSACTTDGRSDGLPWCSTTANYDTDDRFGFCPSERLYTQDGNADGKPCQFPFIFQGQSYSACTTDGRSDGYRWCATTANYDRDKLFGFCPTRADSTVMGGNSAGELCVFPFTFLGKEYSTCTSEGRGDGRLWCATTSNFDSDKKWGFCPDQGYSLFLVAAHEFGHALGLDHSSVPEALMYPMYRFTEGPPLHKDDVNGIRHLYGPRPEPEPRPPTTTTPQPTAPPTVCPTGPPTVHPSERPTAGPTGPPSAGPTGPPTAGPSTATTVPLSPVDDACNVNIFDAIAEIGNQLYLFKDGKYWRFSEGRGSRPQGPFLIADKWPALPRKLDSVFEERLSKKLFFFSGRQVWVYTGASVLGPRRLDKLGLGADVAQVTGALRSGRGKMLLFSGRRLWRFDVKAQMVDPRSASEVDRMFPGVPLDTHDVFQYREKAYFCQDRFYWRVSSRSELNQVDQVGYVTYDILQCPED

Neutrophil collagenase = Neutrophil collagenase (Homo sapiens, UniProt P22894); assay: Inhibition of human recombinant MMP8 using MCA-Pro-Leu-Gly-Leu-Dpa-Ala-Arg-NH2.AcOH as substrate preincubated for 10 mins measured by fluorescence analysis; how it was run: as §2
Sequence of Neutrophil collagenase (P22894 whole entry): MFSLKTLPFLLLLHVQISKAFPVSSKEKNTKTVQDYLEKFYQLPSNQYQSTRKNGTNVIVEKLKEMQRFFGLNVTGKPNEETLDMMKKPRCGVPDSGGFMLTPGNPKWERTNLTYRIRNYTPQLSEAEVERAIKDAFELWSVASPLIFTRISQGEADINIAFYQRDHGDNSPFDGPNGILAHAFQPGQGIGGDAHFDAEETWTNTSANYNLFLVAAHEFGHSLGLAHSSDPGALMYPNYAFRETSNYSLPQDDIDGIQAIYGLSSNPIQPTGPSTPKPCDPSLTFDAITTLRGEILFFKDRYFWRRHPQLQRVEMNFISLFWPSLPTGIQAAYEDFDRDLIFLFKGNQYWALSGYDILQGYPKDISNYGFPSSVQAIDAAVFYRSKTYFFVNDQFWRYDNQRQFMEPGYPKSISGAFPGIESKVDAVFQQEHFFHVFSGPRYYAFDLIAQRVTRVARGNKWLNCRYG

Interstitial collagenase = molecular target: T1, Interstitial collagenase (Homo sapiens, UniProt P03956); assay: Inhibition of human recombinant MMP1 using MCA-Pro-Leu-Gly-Leu-Dpa-Ala-Arg-NH2.AcOH as substrate preincubated for 10 mins measured by fluorescence analysis; how it was run: as §2
T1 sequence (P03956 whole entry): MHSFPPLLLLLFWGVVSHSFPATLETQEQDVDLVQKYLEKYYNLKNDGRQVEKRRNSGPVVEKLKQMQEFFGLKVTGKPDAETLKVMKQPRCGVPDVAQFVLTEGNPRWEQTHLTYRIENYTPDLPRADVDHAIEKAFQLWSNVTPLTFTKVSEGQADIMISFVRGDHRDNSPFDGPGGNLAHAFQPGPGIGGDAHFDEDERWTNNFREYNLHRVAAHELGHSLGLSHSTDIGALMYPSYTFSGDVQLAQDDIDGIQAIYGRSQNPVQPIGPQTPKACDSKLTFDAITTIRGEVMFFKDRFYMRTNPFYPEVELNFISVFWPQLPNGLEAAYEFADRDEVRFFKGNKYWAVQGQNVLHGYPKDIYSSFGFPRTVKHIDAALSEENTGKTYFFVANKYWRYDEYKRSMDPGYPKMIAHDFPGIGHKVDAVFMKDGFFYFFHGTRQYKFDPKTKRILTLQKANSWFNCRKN

Rattus norvegicus [6] = species: Rattus norvegicus; assay: Chondroprotective activity in Sprague-Dawley rat cartilage assessed as inhibition of MMP13-mediated C1,C2 release at 0.5 mg/joint, ia measured after 24 hrs by ELISA; type: functional; how it was run: as §1
[7] = molecular target: Disintegrin and metalloproteinase domain-containing protein 17 (Homo sapiens, UniProt P78536); assay: Inhibition of human recombinant TACE using MCA-Pro-Leu-Ala-Gln-Ala-Val-Dpa-Arg-Ser-Ser-Ser-Arg-NH2 as substrate preincubated for 10 mins measured by fluorescence analysis
Sequence of Disintegrin and metalloproteinase domain-containing protein 17 (P78536 whole entry, the tested form may be a part): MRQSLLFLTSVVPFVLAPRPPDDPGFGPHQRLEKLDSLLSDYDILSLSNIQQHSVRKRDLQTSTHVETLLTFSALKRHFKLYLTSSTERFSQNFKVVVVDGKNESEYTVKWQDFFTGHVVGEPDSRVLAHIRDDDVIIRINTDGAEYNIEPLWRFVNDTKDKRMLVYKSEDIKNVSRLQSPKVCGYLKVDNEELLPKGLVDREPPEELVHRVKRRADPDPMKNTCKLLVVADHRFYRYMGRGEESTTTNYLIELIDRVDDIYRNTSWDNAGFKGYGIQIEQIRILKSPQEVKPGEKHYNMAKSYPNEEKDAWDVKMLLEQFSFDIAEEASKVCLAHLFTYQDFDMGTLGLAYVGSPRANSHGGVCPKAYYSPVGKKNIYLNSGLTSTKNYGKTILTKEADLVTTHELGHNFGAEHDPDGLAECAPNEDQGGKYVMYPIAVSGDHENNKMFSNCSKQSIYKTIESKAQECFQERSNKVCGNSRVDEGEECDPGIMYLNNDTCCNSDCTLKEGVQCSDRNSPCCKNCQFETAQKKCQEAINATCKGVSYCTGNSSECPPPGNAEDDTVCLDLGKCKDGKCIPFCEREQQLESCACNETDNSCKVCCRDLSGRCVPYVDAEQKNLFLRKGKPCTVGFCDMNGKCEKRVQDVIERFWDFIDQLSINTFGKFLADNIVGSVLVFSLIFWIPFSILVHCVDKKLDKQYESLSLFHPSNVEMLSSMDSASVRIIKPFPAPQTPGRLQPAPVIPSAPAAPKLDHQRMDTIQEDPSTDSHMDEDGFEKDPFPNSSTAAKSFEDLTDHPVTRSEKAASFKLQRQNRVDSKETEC
How it was run: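 Recombinant human TACE was assayed with its fluorogenic peptide substrate in 25 mM Tris-HCl pH 9, 1.25 μM Zn(OAc)₂, 0.005% Brij-35. Enzyme was 1–10 nM and substrate 4–10 μM. Enzyme was preincubated 10 min with varying inhibitor concentrations, and IC50 came from at least duplicate runs.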

Matrilysin = molecular target: T2, Matrilysin (Homo sapiens, UniProt P09237); assay: Inhibition of human recombinant MMP7 using MCA-Pro-Leu-Gly-Leu-Dpa-Ala-Arg-NH2.AcOH as substrate preincubated for 10 mins measured by fluorescence analysis; how it was run: as §2
T2 sequence (P09237 whole entry): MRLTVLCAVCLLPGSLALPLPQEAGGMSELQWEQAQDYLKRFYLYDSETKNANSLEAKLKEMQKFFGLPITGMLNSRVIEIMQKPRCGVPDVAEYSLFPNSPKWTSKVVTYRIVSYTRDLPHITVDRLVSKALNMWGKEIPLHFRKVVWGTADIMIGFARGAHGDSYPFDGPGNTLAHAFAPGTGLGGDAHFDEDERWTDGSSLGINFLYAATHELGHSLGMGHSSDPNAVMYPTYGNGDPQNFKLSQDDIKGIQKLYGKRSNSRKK

[8] = molecular target: Macrophage metalloelastase (Homo sapiens, UniProt P39900); assay: Inhibition of human recombinant MMP12 using MCA-Pro-Leu-Gly-Leu-Dpa-Ala-Arg-NH2.AcOH as substrate preincubated for 10 mins measured by fluorescence analysis; how it was run: as §2
Sequence of Macrophage metalloelastase (P39900 whole entry): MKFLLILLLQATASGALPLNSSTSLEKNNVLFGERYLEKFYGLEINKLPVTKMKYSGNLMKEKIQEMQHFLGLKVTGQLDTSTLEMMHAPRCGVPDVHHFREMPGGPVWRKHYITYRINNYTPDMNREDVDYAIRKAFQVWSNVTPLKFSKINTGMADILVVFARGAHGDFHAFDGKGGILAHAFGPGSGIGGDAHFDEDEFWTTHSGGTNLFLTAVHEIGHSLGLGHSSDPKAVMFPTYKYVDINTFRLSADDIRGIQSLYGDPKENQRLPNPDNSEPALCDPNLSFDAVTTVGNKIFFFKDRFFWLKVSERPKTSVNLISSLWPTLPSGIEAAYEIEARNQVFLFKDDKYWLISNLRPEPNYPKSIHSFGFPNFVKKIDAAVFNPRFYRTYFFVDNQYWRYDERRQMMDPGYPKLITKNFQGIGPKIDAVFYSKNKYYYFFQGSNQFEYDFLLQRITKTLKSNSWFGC

[9] = molecular target: T3, A disintegrin and metalloproteinase with thrombospondin motifs 4 (Homo sapiens, UniProt O75173); assay: Inhibition of human recombinant aggrecanase 1 using aggrecan-IGD as substrate measured after 15 mins by ELISA
T3 sequence (O75173 whole entry): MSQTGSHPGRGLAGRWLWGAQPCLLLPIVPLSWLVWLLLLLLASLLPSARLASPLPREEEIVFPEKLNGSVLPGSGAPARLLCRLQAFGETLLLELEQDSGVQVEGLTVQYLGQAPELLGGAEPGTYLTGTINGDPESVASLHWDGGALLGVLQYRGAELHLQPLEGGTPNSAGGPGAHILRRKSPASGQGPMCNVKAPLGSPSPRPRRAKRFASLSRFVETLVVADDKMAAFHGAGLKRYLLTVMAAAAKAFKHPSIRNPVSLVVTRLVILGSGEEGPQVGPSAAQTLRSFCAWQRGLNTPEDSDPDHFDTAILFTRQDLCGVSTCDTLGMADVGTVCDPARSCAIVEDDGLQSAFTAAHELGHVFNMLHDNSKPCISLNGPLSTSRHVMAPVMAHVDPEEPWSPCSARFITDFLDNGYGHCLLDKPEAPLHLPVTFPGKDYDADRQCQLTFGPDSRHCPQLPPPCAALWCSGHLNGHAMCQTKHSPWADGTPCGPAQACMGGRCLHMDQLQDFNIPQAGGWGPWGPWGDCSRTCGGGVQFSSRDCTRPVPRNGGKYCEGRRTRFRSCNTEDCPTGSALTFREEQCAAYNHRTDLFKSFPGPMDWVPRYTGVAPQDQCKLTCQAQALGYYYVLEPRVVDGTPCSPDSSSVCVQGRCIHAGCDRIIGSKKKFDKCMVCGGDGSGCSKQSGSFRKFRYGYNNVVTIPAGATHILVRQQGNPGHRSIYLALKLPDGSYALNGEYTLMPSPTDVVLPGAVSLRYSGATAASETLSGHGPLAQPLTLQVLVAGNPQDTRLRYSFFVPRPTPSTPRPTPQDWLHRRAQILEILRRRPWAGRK
How it was run: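 Aggrecanase-1 was run in 50 mM Tris-HCl pH 7.5, 150 mM NaCl, 5 mM CaCl₂, 0.05% Brij-35, with 100 nM recombinant human aggrecan interglobular domain as substrate, for 15 min at 37 °C. The reaction was stopped with EDTA, and ARGSVIL neoepitopes were quantified by ELISA.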

IC50 (Collagenase 3): 0.0013 µM
IC50 (Stromelysin-1): 15 µM
IC50 (Cartilage tissue): 0.005 µM
IC50 [3]: > 20 µM
IC50 [4]: > 20 µM
IC50 [5]: > 20 µM
IC50 (Neutrophil collagenase): > 20 µM
IC50 (Interstitial collagenase): > 20 µM
IC50 [7]: > 20 µM
IC50 (Matrilysin): > 20 µM
IC50 [8]: > 20 µM
IC50 [9]: 7 µM
SMILES: Cc1c(C(=O)O)ccc2c1CC[C@@H]2NC(=O)c1cc(C(=O)NCc2ccc(F)c(C(F)(F)F)c2)nc2c(F)cnn12
inhibition (INH) (Rattus norvegicus [1]): 0%
inhibition (INH) (Rattus norvegicus [2]): 60%
inhibition (INH) (Rattus norvegicus [6]): 95%
